# Screening results deposited in PubChem by several laboratories.
# A selection: hits, their analogues and other compounds. The true share with any hit is near 7.4%.
# M1 antagonist: M1 muscarinic receptor (rat) antagonism; CHO-M1 cells, Fluo-4 calcium, ACh EC80 antagonist mode; stronger effect = lower value; B-score at 10 µM; actives 3.4% (n = 64,000);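 active means calcium fluorescence response, raw or row-and-column corrected B-score, differing from the plate sample mean either way at a set confidence level, mostly lower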
# JNK3 inh: blocks human JNK3 kinase activity; P53779; purified JNK3 kinase activity, HTS; inhibition, % at 8 µM; actives 0.61% (n = 60,000); AID 746; in the data active means inhibition above about 17%;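 further: 0% = DMSO and 100% = reference inhibitor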
# Jurkat viability: cytotoxic compounds reducing Jurkat cell viability. Jurkat E6.1 viability, ATP luminescence, 48 h. inhibition, % at 4 µM. actives 1.2% (n = 56,000);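 active means inhibition above the mean inhibition of all tested compounds plus 3 SD, cut at about 28% in these data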
# S1P3 ag: activates the human S1P3 receptor. Q99500. S1P3 NFAT-BLA reporter cells, agonism, FRET ratio; relative to 1 µM S1P, basal subtracted. activation, % at 4.5 µM. actives 0.1% (n = 60,000);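 active means activation above the screen-wide mean plus 3 SD, cut at about 4.5% in these data, passing the limit was not always enough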
#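 Assay system: CHO cells stably expressing human S1P3, Gα16 and NFAT-β-lactamase reporter. Timing: overnight plating, 4 h compound 37 °C, 2 h substrate RT. Signal: β-lactamase FRET emission ratio 460/535 nm. Measure: percent activation versus median 1 µM S1P response, basal-subtracted, per plate. Repeats: primary screen single test, confirmation screen in triplicate.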
# M1 agonist: activates the M1 muscarinic receptor; B-score at 10 µM; CHO-M1 cells, Fluo-4 calcium fluorescence, agonist mode; stronger effect = higher value; actives 3% (n = 64,000);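 active means fluorescence rise, raw or as B-score row- and column-corrected plate score, outside the 99.7% band of its plate's samples, either direction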
# S1P1 ag-PAM: S1P1 (human) agonism or agonism potentiation. S1P1 CRE-bla cells, forskolin, beta-lactamase FRET, potentiator mode; S1P1 agonist co-added at EC20, 2 nM; 100% = saturating reference agonist, 0% = basal. activation, % at 9.5 µM. actives 0.57% (n = 56,000). AID 449;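 active means activation above a cutoff set at the mean activation of all tested compounds plus 3 SD, cut at about 54% in these data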;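 further: forskolin at 4 µM as EC80 and the EC20 agonist is SEW2871; 100% = SEW2871 at its EC100 plus forskolin at EC80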
# Target sequence (P21453 whole entry, looked up): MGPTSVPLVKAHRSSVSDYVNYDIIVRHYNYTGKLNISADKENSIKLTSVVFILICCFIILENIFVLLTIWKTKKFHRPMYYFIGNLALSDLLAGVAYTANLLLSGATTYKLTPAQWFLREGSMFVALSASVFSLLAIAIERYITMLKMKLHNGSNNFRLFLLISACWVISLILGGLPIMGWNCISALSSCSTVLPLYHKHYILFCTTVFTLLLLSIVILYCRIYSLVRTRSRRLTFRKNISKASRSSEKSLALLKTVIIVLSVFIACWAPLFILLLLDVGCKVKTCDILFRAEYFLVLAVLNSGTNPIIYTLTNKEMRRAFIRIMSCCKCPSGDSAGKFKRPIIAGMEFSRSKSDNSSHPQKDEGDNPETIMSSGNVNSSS
# M1 ag confirm: confirmation of rat M1 muscarinic receptor agonists. shares compounds with M1 agonist. CHO-M1 cells, Fluo-4 calcium fluorescence, agonist mode; actives lie on both sides. fluorescence change (max-min) at 10 µM. actives 19% (n = 1,700). AID 1488;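 active means fluorescence change differs from the solvent-only DMSO control mean at a set confidence level in both duplicate runs; inconclusive means differs from solvent-only control mean in just one of two runs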;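 further: an EC20 dose of acetylcholine follows compound addition during the same imaging run; raw fluorescence intensity difference in instrument units with no normalization to controls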
# M4 ag counter: counter-screen for M1 agonists: activity at rat M4 receptor; shares compounds with M1 agonist; CHO M4/Gqi5 cells, Fluo-4 calcium fluorescence, agonist mode; actives lie on both sides; fluorescence change (max-min) at 10 µM; actives 9% (n = 1,700); AID 1741;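 active means fluorescence change differing from the plate's solvent-only control wells at 99.7% confidence in both duplicates, whether higher or lower; inconclusive means differs from solvent controls in only one of two duplicates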
# Numbers without * were called inactive; ? = inconclusive; / = no result shown.
SMILES,M1 antagonist,JNK3 inh,Jurkat viability,S1P3 ag,M1 agonist,S1P1 ag-PAM,others
COc1cccc(OC)c1C1=NCC(=O)Nc2c1oc1ccc(Br)cc21,-0.22,-6,99*,-1,-0.12,4,
CCCCCn1c(N)c(C(=O)NCCN2CCOCC2)c2nc3ccccc3nc21,-0.022,-1,-3,2,0.44,-37,
CCOC(=O)C1CCN(/C=C2/C(=O)NC(=O)N(c3ccc(OCC)cc3)C2=O)CC1,-0.13,-4,-2,1,-3.3*,-14,M1 ag confirm=-7;M4 ag counter=-23
COCCCn1c(N)c(C(=O)NCCC(C)C)c2nc3ccccc3nc21,-0.25,5,0,10*,-0.17,-112,
C[C@H]1OC[C@@H](C[N+](C)(C)C)O1,-9.7*,-6,/,-4,48*,-12,M1 ag confirm=527*;M4 ag counter=220*
COc1ccc(CC2C(=O)NC(=O)NC2=O)c(OC)c1,0.083,8,-1,-1,-0.13,-19,
CC(C)[C@@]1(NC(=O)[C@@H]2C=C3c4cccc5[nH]cc(c45)C[C@H]3N(C)C2)O[C@@]2(O)[C@@H]3CCCN3C(=O)[C@H](Cc3ccccc3)N2C1=O,0.73,-6,/,-2,60*,7,
COc1ccc2c(c1)CC1(CN2C)C(=O)NC(=O)N(CCc2ccccc2)C1=O (stereo not drawn),0.89,-2,-1,0,-1.7,1,
CC(=O)[C@@]1(O)CC[C@H]2[C@@H]3CC=C4C[C@@H](O)CC[C@]4(C)[C@H]3CC[C@@]21C,-0.61,3,/,-3,-0.21,-9,
N=c1c2c(n(Cc3ccc(Cl)cc3Cl)c3c1CCC3)CCCC2,-1.5,-2,37*,-1,-0.36,-8,
CCC(C)N1C(=O)NC(=O)C2(Cc3c(ccc4ccccc34)N(C)C2)C1=O (stereo not drawn),-2.1,0,2,-1,13*,-26,M1 ag confirm=?;M4 ag counter=?
Cc1cc(N2C(=O)C3CCCN3C2c2sccc2C)no1 (stereo not drawn),0.26,0,1,1,0.093,-1,
O=C1CCCC2C3CCCN4CCCC(CN12)C34 (stereo not drawn),-0.23,4,2,-1,-2.5*,-11,M1 ag confirm=-11;M4 ag counter=-45
CC(C)C1(C)N=C(c2nc3ccccc3cc2C(=O)O)NC1=O (stereo not drawn),0.26,0,-6,-1,0.23,-22,
O=C1NC(=O)C2(Cc3c(nc4ccccn4c3=O)N3CCCCCC32)C(=O)N1Cc1ccccc1 (stereo not drawn),0.26,5,-1,0,12*,-6,M1 ag confirm=-11;M4 ag counter=-22
CCCCn1c(NC(=O)c2ccco2)c(C(=O)OCC)c2nc3ccccc3nc21,-0.37,6,16,-2,6.6*,4,M1 ag confirm=24;M4 ag counter=?
O=C(C1CCCN(c2nnc(-n3cccc3)s2)C1)N1CCC2(CC1)OCCO2 (stereo not drawn),-0.055,4,-9,0,-0.0071,1,
CC1=C(C(=O)N2CCC3(CC2)OCCO3)C2(CCC(C)CC2)OC1=O (stereo not drawn),0.088,-7,-6,0,0.036,9,
Cc1ccccc1-n1c(O)c(C=Nc2ccc3c(c2)OCO3)c(=O)[nH]c1=O,0.02,-4,5,-1,7.5*,-33,
Cn1c(=O)cc(OCC(=O)N2CCN(Cc3ccc4c(c3)OCO4)CC2)c2ccccc21,0.0097,6,4,0,0.49,-46,
CCN(CC)CCN=Cc1c(O)n(CCC2=CCCCC2)c(=O)[nH]c1=O,-0.039,-1,-5,0,1.1,-10,
Cn1c2ccccc2c2c(C(=O)N3CCC4(CC3)OCCO4)cn(C3CCCCC3)c(=O)c21,-0.67,/,/,/,4.3*,/,M1 ag confirm=-14;M4 ag counter=-54
CC(C)Cn1cc(C(=O)N2CCC3(CC2)OCCO3)c2c3ccccc3n(C)c2c1=O,-1.6,0,-2,-1,3*,2,M1 ag confirm=-2;M4 ag counter=-19
COC(=O)C1C2c3ccccc3OC1(C)N=c1s/c(=C/c3cnn(C)c3C)c(=O)n12 (stereo not drawn),0.13,-3,-2,-1,0.27,-6,
COc1ccc(Cn2c(N)c(C(=O)NCc3ccco3)c3nc4ccccc4nc32)cc1,0.095,0,7,7.5*,-0.56,-298,
SMILES,M1 antagonist,JNK3 inh,Jurkat viability,S1P3 ag,M1 agonist,S1P1 ag-PAM,others
CCOC(=O)C1C2c3ccccc3O[C@@]1(C)N=C1SCC(=O)N12 (stereo partly drawn),1.1*,3,3,-1,-0.17,-7,
O=C(NCC(c1cccnc1)N1CCN(c2ccc(F)cc2)CC1)Oc1ccccc1 (stereo not drawn),-0.29,/,/,/,0,/,
O=C(O)C1CN2CCC1CC2 (stereo not drawn),-0.16,-6,-1,0,13*,/,M1 ag confirm=233*;M4 ag counter=-34
CC(C)OC(=O)c1c(N)n(CC2CCCO2)c2nc3ccccc3nc12 (stereo not drawn),0.036,10,1,1,0.28,-16,
CN1CCN(c2ccc(C(N)=O)cc2N)CC1,-0.45,-3,5,-2,0.61,5,
CCSc1cc(C2C(C#N)=C(N)Oc3n[nH]c(C)c32)c(C)o1 (stereo not drawn),0.54,-4,0,-1,1.3,/,
Cc1nn(C)c(C)c1P(=S)(c1c(C)nn(C)c1C)N(C)C,-0.3,3,-6,-1,-0.073,-4,
O=C(CCN1C(=O)COc2ccccc21)N1CCC2(CC1)OCCO2,-1.7,-9,1,8,0.73,-40,
O=C1CN=C(c2cccs2)c2c(sc3c2CCCC3)N1,-0.45,2,86*,-1,0.06,5,
CC12CCCCC1=NC(c1ccc(Br)cc1)N2O (stereo not drawn),-2.5,3,-2,-1,0.027,1,
CCC(=NCc1ccc2c(c1)OCO2)c1c(O)n(C)c(=O)n(C)c1=O,-0.61,7,11,-1,2.9*,15,M1 ag confirm=12;M4 ag counter=-35
c1cncc(C2CC(c3cccs3)n3ncnc3N2)c1 (stereo not drawn),0.31,-7,-4,0,-0.92,-37,
CCCCCCn1c(N)c(C(=O)NCCN2CCOCC2)c2nc3ccccc3nc21,0.21,-1,-3,10*,0.78,-130,
O=C(c1cccs1)C1CN2CCC1CC2 (stereo not drawn),-5.5*,0,-3,-1,8.4*,/,M1 ag confirm=32;M4 ag counter=15
CCCCCCn1c(O)c(C=Nc2c(C)n(C)n(-c3ccccc3)c2=O)c(=O)[nH]c1=O,-1.8,3,/,0,0.06,13,
